According to ChEMBL document CHEMBL4043064, “Pharmacophore-Based Repositioning of Approved Drugs as Novel Staphylococcus aureus NorA Efflux Pump Inhibitors” (J Med Chem, 2017):
The source made the active and inactive calls. No cut-off for these calls is given here.

What was measured:
[1] = biological target: Quinolone resistance protein NorA (Staphylococcus aureus, UniProt P0A0J7, A116E); experiment: Inhibition of NorA in Staphylococcus aureus SA1199B harboring GrlA A116E mutant assessed as inhibition of ethidium bromide efflux after 5 mins by fluorometric method
Procedure, shortened: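 S. aureus SA-1199B; EtBr loss measured fluorometrically, with compound present versus absent, giving percentage reduction in efflux. Increasing inhibitor concentrations were tested, and IC50 was read by inspecting the dose-response plots.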

[2] = biological target: T1, Quinolone resistance protein NorA (Staphylococcus aureus) (UniProt P0A0J7); experiment: Inhibition of NorA in Staphylococcus aureus SA1199B harboring GrlA A116E mutant assessed as inhibition of ethidium bromide efflux at 50 uM measured after 5 mins by fluorometric method relative to control
T1 sequence (whole entry): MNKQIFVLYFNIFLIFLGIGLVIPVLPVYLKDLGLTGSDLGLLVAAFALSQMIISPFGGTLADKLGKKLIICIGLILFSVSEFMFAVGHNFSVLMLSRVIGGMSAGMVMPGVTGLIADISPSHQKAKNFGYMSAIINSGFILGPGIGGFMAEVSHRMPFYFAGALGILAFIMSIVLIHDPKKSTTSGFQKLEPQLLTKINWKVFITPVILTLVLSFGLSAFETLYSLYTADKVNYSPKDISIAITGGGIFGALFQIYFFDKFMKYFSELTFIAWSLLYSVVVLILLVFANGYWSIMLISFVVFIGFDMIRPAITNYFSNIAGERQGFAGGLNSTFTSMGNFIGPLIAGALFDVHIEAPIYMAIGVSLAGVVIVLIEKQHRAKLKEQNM
Procedure, shortened: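 S. aureus SA-1199B; test compounds at 50 µM. EtBr loss was measured fluorometrically in their presence and compared with their absence to give percentage reduction in efflux.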

[3] = biological target: T1, Quinolone resistance protein NorA (Staphylococcus aureus); experiment: Inhibition of Staphylococcus aureus SAK2378 norA assessed as potentiation of CPX-induced antimicrobial activity up to 100 ug/ml by checkerboard assay
Procedure, shortened: (§1)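 Checkerboard microdilution of compound against CPX, with MICs set by CLSI microdilution. Applies to S. aureus SA-1199B and SA-K2378. Compound alone was tested up to 100 µg/mL. The read-out is fold reduction of the CPX MIC.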

[4] = biological target: T1, Quinolone resistance protein NorA (Staphylococcus aureus); experiment: Inhibition of NorA in Staphylococcus aureus SA1199B harboring GrlA A116E mutant assessed as potentiation of CPX-induced antimicrobial activity up to 100 ug/ml by checkerboard assay; procedure, shortened: as §1

Structure (SMILES)	IC50 [1] [µM]	inhibition [2] [%]	inhibition [3]	inhibition [4]
COC(=O)C1=C(C)NC(C)=C(C(=O)OCCN(C)Cc2ccccc2)C1c1cccc([N+](=O)[O-])c1 (centres undefined) [NICARDIPINE]	22.8	77.1	–	–
CCN(CCCCOC(=O)c1ccc(OC)c(OC)c1)C(C)Cc1ccc(OC)cc1 (centres undefined)	–	45.2	–	–
CCCOc1ccc(-c2cc(OCCN(CC)CC)c3ccccc3n2)cc1	–	–	Active	Active
Cc1ccc(-n2nc(C(C)(C)C)cc2NC(=O)Nc2ccc(OCCN3CCOCC3)c3ccccc23)cc1	–	47	–	–
COC(=O)[C@H]1[C@H]2C[C@@H]3c4[nH]c5cc(OC)ccc5c4CCN3C[C@H]2C[C@@H](OC(=O)c2cc(OC)c(OC)c(OC)c2)[C@@H]1OC	–	–	Active	Active
CCOC(=O)Nc1ccc2c(c1)N(C(=O)CCN1CCOCC1)c1ccccc1S2	–	23.7	–	–
CCCc1nn(C)c2c(=O)[nH]c(-c3cc(S(=O)(=O)N4CCN(C)CC4)ccc3OCC)nc12	–	22.9	–	–
Cc1nc(Nc2ncc(C(=O)Nc3c(C)cccc3Cl)s2)cc(N2CCN(CCO)CC2)n1 [DASATINIB]	11.5	95.8	–	–
COc1cc2ncnc(Nc3ccc(F)c(Cl)c3)c2cc1OCCCN1CCOCC1 [GEFITINIB]	9.7	94.2	–	–
